Laboratory results published in ChEMBL document CHEMBL5661979, “Pharmacological inhibition of BMK1 suppresses tumor growth through promyelocytic leukemia protein” (Cancer Cell, 2010).
pIC50: −log10 of the molar value. The source made the active and inactive calls. The calls are words filed in the database; no cut-off is given here.

Experiments:
[1] = Inhibition of HGK/MINK/TNIK in human HeLa cells lysate at 2 uM pre incubated for 15 mins followed by ATP acyl phosphate probe addition and measured after 10 mins by LC-MS/MS analysis relative to control; conditions: 25 min, condition cancer
[2] = target: Serine/threonine-protein kinase Nek4 (Homo sapiens, UniProt P51957); test: Inhibition of NEK4 in human HeLa cells lysate pre incubated for 15 mins followed by ATP acyl phosphate probe addition and measured after 10 mins by LC-MS/MS analysis; format: subcellular
eIF-2-alpha kinase GCN2 = eIF-2-alpha kinase GCN2 (Homo sapiens, UniProt Q9P2K8); test: Inhibition of GCN2 in human HeLa cells lysate pre incubated for 15 mins followed by ATP acyl phosphate probe addition and measured after 10 mins by LC-MS/MS analysis; format: subcellular
[3] = Plasma concentration in C57Bl/6 mouse at 50 mg/kg, ip administered for 8 day and measured 8 hr post last dose by LC-MS/MS analysis; format: ADME, organism-based
[4] = target: Mitogen-activated protein kinase 14 (Homo sapiens, UniProt Q16539); test: Inhibition of P38alpha interaction site in human HeLa cells lysate at 50 uM pre incubated for 15 mins followed by ATP acyl phosphate probe addition and measured after 10 mins by LC-MS/MS analysis relative to control; format: subcellular; conditions: time 25.0 min
[5] = target: Glycogen synthase kinase-3 alpha (Homo sapiens, UniProt P49840); test: Inhibition of GSK3A in human HeLa cells lysate at 50 uM pre incubated for 15 mins followed by ATP acyl phosphate probe addition and measured after 10 mins by LC-MS/MS analysis relative to control; format: subcellular; conditions: time 25.0 min
Glycogen synthase kinase-3 alpha, sequence (P49840 2-483 limits assumed): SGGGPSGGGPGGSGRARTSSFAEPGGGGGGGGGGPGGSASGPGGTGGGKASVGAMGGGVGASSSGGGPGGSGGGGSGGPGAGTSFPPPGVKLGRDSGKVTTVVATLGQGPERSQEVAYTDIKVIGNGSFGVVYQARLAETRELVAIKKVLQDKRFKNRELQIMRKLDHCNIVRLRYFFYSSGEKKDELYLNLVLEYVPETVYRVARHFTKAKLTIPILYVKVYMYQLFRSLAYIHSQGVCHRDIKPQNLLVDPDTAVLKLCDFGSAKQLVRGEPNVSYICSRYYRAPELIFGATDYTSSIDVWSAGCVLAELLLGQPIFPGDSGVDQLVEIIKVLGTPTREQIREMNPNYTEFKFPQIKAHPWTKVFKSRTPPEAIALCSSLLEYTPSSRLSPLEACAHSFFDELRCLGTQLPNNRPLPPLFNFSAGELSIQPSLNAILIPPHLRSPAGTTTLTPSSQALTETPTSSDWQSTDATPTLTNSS

[6] = target: Cyclin-dependent kinase 2 (Homo sapiens, UniProt P24941); test: Inhibition of CDK2 in human HeLa cells lysate at 2 uM pre incubated for 15 mins followed by ATP acyl phosphate probe addition and measured after 10 mins by LC-MS/MS analysis relative to control; format: subcellular; conditions: time 25.0 min
In short: (§1)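 KiNativ profiling in HeLa lysate (5 mg/mL total protein). Lysate incubated 15 min with inhibitor at 50, 10, 2, 0.8 or 0 μM. ATP or ADP acylphosphate probe then added (5 μM final) and reacted 10 min. Reaction stopped with urea and analysed by targeted MS, using up to four fragment ions per kinase peptide-probe conjugate. % inhibition taken against untreated lysate. Run in duplicate.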

[7] = target: Microtubule-associated serine/threonine-protein kinase 3 (Homo sapiens, UniProt O60307); test: Inhibition of MAST3 in human HeLa cells lysate at 50 uM pre incubated for 15 mins followed by ATP acyl phosphate probe addition and measured after 10 mins by LC-MS/MS analysis relative to control; format: subcellular; conditions: time 25.0 min
[8] = target: Serine/threonine-protein kinase Chk2 (Homo sapiens, UniProt O96017); test: Inhibition of CHK2 in human HeLa cells lysate at 2 uM pre incubated for 15 mins followed by ADP acyl phosphate probe addition and measured after 10 mins by LC-MS/MS analysis relative to control; format: subcellular; conditions: time 25.0 min
[9] = target: Dual specificity mitogen-activated protein kinase kinase 4 (Homo sapiens, UniProt P45985); test: Inhibition of MAP2K4 in human HeLa cells lysate pre incubated for 15 mins followed by ADP acyl phosphate probe addition and measured after 10 mins by LC-MS/MS analysis; format: subcellular
Dual specificity mitogen-activated protein kinase kinase 4, sequence (P45985 whole entry): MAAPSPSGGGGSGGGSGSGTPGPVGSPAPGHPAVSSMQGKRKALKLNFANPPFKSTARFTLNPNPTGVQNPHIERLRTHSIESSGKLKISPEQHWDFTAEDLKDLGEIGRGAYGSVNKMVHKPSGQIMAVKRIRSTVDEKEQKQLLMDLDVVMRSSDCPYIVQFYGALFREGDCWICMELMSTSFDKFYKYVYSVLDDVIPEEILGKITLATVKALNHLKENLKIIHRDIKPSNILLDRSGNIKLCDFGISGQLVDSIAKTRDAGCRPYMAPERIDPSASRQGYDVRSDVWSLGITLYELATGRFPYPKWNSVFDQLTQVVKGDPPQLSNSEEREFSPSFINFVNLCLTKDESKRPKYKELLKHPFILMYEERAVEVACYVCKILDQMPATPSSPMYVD

[10] = target: Serine/threonine-protein kinase LATS1 (Homo sapiens) (UniProt O95835); test: Inhibition of LATS1 in human HeLa cells lysate at 2 uM pre incubated for 15 mins followed by ATP acyl phosphate probe addition and measured after 10 mins by LC-MS/MS analysis relative to control; format: subcellular; conditions: time 25.0 min
[11] = target: STE20-like serine/threonine-protein kinase (Homo sapiens, UniProt Q9H2G2); test: Inhibition of SLK in human HeLa cells lysate at 2 uM pre incubated for 15 mins followed by ADP acyl phosphate probe addition and measured after 10 mins by LC-MS/MS analysis relative to control; format: subcellular; conditions: time 25.0 min
STE20-like serine/threonine-protein kinase, sequence (Q9H2G2 whole entry, looked up): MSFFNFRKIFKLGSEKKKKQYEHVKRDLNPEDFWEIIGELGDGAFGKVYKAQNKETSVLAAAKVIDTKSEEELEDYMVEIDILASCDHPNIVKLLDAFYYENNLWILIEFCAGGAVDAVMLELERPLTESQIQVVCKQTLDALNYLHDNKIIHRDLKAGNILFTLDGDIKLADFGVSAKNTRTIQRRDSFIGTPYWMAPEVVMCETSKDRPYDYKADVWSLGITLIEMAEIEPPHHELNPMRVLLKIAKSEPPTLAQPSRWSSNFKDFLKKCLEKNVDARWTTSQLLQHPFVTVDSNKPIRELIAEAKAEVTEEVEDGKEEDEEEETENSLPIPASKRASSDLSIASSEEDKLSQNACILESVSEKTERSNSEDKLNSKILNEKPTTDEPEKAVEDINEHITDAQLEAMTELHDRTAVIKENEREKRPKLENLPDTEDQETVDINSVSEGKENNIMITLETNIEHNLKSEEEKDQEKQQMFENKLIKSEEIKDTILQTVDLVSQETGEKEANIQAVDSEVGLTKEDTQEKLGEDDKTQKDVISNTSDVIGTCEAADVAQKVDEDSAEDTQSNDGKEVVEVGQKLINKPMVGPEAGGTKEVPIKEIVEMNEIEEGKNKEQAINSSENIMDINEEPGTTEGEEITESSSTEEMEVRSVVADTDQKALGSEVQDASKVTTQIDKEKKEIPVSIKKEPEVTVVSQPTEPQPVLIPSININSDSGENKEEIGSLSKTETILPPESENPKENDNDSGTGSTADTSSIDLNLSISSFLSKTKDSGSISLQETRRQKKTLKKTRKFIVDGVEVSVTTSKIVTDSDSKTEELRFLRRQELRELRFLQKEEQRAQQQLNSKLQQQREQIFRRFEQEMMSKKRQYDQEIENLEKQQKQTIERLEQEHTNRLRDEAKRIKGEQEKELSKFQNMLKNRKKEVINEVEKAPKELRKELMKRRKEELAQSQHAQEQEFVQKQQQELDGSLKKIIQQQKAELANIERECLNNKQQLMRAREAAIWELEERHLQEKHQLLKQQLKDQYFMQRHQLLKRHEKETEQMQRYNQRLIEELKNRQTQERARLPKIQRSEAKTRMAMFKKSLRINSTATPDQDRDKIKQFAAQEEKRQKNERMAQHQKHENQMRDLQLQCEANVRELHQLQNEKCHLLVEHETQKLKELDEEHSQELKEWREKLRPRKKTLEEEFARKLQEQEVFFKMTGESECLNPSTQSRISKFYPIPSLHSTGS

[12] = target: Serine/threonine-protein kinase ULK2 (Homo sapiens) (UniProt Q8IYT8); test: Inhibition of ULK2 in human HeLa cells lysate at 2 uM pre incubated for 15 mins followed by ADP acyl phosphate probe addition and measured after 10 mins by LC-MS/MS analysis relative to control; format: subcellular; conditions: time 25.0 min
[13] = Inhibition of HGK/MINK/TNIK in human HeLa cells lysate at 50 uM pre incubated for 15 mins followed by ATP acyl phosphate probe addition and measured after 10 mins by LC-MS/MS analysis relative to control; conditions: 25 min, condition cancer
[14] = target: Calcium/calmodulin-dependent protein kinase kinase 1 (Homo sapiens, UniProt Q8N5S9); test: Inhibition of CAMKK1 in human HeLa cells lysate at 50 uM pre incubated for 15 mins followed by ADP acyl phosphate probe addition and measured after 10 mins by LC-MS/MS analysis relative to control; format: subcellular; conditions: time 25.0 min; in short: as §1
Calcium/calmodulin-dependent protein kinase kinase 1, sequence (Q8N5S9 whole entry, looked up): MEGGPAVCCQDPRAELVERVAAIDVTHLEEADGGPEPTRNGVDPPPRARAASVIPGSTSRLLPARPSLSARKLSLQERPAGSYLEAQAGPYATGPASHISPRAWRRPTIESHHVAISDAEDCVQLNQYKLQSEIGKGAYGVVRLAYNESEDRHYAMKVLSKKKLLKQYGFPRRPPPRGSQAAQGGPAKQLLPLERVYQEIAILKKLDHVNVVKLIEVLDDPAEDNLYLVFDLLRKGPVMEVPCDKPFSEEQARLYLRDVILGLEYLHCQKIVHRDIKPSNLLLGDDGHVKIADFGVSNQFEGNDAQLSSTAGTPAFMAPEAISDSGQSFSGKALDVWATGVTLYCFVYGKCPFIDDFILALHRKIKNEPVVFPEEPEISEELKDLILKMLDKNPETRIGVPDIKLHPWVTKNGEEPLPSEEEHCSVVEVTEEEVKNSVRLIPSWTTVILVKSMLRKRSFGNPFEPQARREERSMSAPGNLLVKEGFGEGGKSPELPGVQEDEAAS

A549 = test: Antitumor activity against human A549 cells xenografted in NOD/SCID mouse assessed as reduction in BMK activation at 50 mg/kg, ip administered twice a day for 2 days by Western blot analysis; format: functional, organism-based; conditions: time 2.0 day
In short: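 A549 cells (1×10^6, in DMEM) were injected s.c. into the right flank of 6-week-old Nod/Scid mice. On day 21, mice received 50 mg/kg twice daily or carrier; 2 per group. After 2 days, tumors were homogenized in E1A buffer. Western blot read BMK1 activation (mobility shift) and p21, quantified by densitometry normalized to GAPDH.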

[15] = target: Cyclin-dependent kinase 16 (Homo sapiens, UniProt Q00536); test: Inhibition of PCTAIRE1 in human HeLa cells lysate at 10 uM pre incubated for 15 mins followed by ADP acyl phosphate probe addition and measured after 10 mins by LC-MS/MS analysis relative to control; format: subcellular; conditions: time 25.0 min
[16] = target: Tyrosine-protein kinase ABL (Homo sapiens, UniProt P00519+P42684); test: Inhibition of ABL1/2 in human HeLa cells lysate at 50 uM pre incubated for 15 mins followed by ATP acyl phosphate probe addition and measured after 10 mins by LC-MS/MS analysis relative to control; format: subcellular; conditions: time 25.0 min
Tyrosine-protein kinase ABL, sequence (P00519 whole entry, looked up, the tested form may be a part): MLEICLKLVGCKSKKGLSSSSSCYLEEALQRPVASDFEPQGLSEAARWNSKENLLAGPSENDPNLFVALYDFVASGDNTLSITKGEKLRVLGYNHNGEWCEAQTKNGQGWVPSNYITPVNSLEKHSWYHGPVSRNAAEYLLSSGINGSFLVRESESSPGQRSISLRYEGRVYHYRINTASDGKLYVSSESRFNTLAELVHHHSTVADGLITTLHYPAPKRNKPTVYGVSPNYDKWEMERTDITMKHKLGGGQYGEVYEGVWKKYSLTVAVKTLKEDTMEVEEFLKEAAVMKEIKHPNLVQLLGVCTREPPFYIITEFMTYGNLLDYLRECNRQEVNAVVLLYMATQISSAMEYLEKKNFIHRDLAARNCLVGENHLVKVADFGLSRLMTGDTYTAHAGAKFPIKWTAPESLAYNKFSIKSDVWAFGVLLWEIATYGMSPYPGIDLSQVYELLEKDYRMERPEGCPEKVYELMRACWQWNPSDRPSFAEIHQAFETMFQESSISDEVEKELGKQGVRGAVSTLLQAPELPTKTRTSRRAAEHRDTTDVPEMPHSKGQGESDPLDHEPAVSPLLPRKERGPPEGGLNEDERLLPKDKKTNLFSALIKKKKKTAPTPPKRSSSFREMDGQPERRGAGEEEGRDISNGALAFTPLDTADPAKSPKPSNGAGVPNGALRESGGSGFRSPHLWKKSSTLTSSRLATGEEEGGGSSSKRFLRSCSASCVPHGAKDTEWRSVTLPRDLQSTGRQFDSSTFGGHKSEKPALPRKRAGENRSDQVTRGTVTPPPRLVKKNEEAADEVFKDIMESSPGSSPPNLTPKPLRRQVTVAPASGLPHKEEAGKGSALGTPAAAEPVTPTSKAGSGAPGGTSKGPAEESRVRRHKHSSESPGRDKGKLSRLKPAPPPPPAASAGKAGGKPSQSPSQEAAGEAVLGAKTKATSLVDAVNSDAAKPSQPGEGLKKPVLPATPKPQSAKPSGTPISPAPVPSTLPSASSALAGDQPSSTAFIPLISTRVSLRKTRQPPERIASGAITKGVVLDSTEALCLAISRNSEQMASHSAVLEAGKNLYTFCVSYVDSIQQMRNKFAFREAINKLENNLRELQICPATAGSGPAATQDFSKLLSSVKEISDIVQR
Tyrosine-protein kinase ABL, sequence (P42684 whole entry, looked up, the tested form may be a part): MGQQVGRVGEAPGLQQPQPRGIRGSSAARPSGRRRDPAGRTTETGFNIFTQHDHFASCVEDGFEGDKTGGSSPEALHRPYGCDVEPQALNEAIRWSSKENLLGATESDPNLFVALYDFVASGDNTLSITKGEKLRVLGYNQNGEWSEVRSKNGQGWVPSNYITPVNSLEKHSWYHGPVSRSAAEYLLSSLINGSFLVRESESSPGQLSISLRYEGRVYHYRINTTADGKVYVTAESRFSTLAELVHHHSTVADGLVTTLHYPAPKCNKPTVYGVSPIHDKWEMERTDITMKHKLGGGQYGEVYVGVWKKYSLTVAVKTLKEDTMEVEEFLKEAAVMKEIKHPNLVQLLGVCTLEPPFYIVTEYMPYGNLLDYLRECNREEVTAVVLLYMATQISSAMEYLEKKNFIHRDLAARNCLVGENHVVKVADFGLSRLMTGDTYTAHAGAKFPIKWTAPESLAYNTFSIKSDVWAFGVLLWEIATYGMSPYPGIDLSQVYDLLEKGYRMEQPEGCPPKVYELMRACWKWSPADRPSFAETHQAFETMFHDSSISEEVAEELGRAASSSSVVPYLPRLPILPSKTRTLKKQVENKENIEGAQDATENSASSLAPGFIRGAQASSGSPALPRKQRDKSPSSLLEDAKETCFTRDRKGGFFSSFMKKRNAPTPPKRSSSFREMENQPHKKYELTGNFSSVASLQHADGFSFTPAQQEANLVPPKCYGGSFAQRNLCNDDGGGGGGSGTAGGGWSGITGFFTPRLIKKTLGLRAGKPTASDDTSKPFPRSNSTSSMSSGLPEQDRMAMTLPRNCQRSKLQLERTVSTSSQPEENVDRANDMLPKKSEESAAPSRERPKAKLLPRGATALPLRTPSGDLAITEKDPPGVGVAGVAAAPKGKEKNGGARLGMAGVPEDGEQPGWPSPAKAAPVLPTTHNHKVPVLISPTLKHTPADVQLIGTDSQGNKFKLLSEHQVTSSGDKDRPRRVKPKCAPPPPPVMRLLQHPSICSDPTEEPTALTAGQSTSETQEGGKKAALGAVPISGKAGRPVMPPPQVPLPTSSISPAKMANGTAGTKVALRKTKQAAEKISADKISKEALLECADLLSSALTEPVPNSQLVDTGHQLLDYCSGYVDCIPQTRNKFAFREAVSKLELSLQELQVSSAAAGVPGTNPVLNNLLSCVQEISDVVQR
In short: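 HeLa cell lysates (5 mg/mL total protein) were preincubated with inhibitor at 0, 0.8, 2, 10 or 50 μM for 15 min. ATP or ADP acylphosphate probe was then added (5 μM final) for 10 min, and reactions were stopped with urea. Up to four fragment ions per kinase probe-peptide were quantified by targeted MS. % inhibition was taken relative to untreated lysate. Run in duplicate.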

CCOc1cc(N2CCC(O)CC2)ccc1Nc1ncc2c(n1)N(C)c1ccccc1C(=O)N2C
inhibition at 2 µM [1]: -5.2% | pIC50 [2]: < 4.30 | pIC50 (eIF-2-alpha kinase GCN2): < 4.30 | concentration at 192 h [3]: 12.8 µM | inhibition [4]: -2.5% | inhibition [5]: 10.4% | inhibition [6]: 2% | inhibition [7]: -5.8% | inhibition [8]: 7.6% | pIC50 [9]: < 4.30 | inhibition [10]: 5.7% | inhibition [11]: 13.3% | inhibition [12]: 7.3% | inhibition at 50 µM [13]: -2.6% | inhibition [14]: 17% | Activity (A549): Active | inhibition [15]: 20.8% | inhibition [16]: 4.9%
